Measured values reported in PubChem BioAssay AID1216 (Sanford-Burnham Center for Chemical Genomics, 2008).
Among all 190,000 compounds or so, about 660 (0.35%) were called active. Only a selection was taken, and actives are over-represented in it overall. Unmarked numbers belong to inactive results.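 The calls were made as follows: active = activation factor of 2 or more at 20 µM; inactive = the rest.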

target: Mannose-6-phosphate isomerase (Homo sapiens) (UniProt P34949); experiment: MPI activation at elevated mannose 6-phosphate – biochemical, fluorescence intensity, near-saturating mannose 6-phosphate, primary screen (AID 1216); settings: coupled PMI enzyme assay, resazurin fluorescence, 20 min; at 20 µM; hits give high values
Sequence (P34949 whole entry, looked up): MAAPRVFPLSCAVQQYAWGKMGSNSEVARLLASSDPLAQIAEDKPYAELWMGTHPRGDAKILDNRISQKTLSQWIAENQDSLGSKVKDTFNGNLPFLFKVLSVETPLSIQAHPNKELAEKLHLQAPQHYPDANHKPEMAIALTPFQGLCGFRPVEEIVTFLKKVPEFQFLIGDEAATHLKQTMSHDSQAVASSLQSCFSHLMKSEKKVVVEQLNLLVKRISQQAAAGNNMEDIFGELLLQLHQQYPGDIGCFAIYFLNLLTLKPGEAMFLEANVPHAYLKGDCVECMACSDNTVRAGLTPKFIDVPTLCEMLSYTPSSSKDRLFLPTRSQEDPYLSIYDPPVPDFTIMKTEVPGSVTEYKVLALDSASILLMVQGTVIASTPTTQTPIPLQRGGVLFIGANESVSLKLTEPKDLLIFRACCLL
Method in brief: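 Test system: human PMI in coupled enzyme assay; Input: PMI at 15 ng/mL final; Medium: HEPES buffer, pH 7.4; Schedule: 20 min incubation at room temperature; Technique: resorufin fluorescence at Ex 544/Em 590 nm; Compound: 20 µM single dose; Probe or stimulus: Near-saturating mannose-6-phosphate, 1.0 mM.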

Compound	activation factor
O=C1N=c2ccccc2=C/C1=C\c1c(O)[nH]c(=S)[nH]c1=O	2.1 (active)
COc1ccccc1N=Nc1c(O)[nH]c(=S)[nH]c1=O	0.9
Cc1cccc(OP(=O)(Oc2cccc(C)c2)OC(c2ccccc2)C(F)(F)F)c1 (stereo not given)	0.9
O=C(CSC1c2ccccc2-c2ccccc21)N/N=C/c1ccccc1	0.9
Cc1ccc2c(c1)=C/C(=C\c1c(O)[nH]c(=O)[nH]c1=O)C(=O)N=2	0.5
